Experimental data taken from the RNAGym collection of RNA variant scans (doi:10.1126/science.aae0568).
Fewer inactive variants are shown than the library holds.

B1: tRNA (parent)
chain: GUUCCGUUGGCGUAAUGGUAACGCGUCUCCCUCCUAAGGAGAAGACUGCGGGUUCGAGUCCCGUACGGAACG

Variants of: B1
Assay: yeast fitness relative to wild type (ratio to wild type); higher = fitter; tRNA-Arg(CCU), competitive growth, 37 C, YPD
Method in brief: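 A pool of Saccharomyces cerevisiae strains, each with a tRNA-Arg(CCU) gene variant at the native genomic locus, was competed in YPD at 37°C for 24 hours across six parallel replicates. The variants had been chemically synthesised at a 3% per-site mutation rate over 69 sites, and gene amplicons before and after competition were read by 100-nucleotide paired-end sequencing. Darwinian fitness relative to wild type rested on changes in genotype frequencies. Genotypes required ≥ 100 starting reads, and estimates < 0.5 were set to 0.5.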

Variant | yeast fitness
C49U U59G | 0.904
C49U U64A | 0.753
C49U U64C | 0.921
G50A | 1
G50A A65U | 0.703
G50A A69U | 1
G50A A70G | 1.06
G50A A70U | 0.805
G50A C55A | 0.702
G50A C55A C66A | 0.543
G50A C55G C62A | 0.654
G50A C60G U64G | 0.521
G50A C61G | 0.737
G50A C62A C66G | ≤ 0.5
G50A C62A G68A | ≤ 0.5
G50A C62G | 1.03
G50A C62U | 1
G50A C62U G63A | ≤ 0.5
G50A C66A | 0.516
G50A C66U | 0.783
G50A C66U A69C | 0.531
G50A G51C | 0.585
G50A G51U | 0.664
G50A G52A | 0.688

Variant | yeast fitness
G50A G52U G67C | ≤ 0.5
G50A G56A | 1.04
G50A G56A A69C | 0.706
G50A G56A C62G A70U | ≤ 0.5
G50A G56C | 0.635
G50A G56C G63A | 0.561
G50A G67A | 0.818
G50A G67C | 0.743
G50A G68C | 0.635
G50A U53C C62A A69U | 0.517
G50A U54A | 0.705
G50A U59C | 0.863
G50A U59G | 0.846
G50C | 0.844
G50C A57U | 0.63
G50C A57U C61A | ≤ 0.5
G50C A65C | 0.602
G50C A70G | 0.681
G50C A70U | 0.875
G50C C55A C60A | ≤ 0.5
G50C C60A | ≤ 0.5
G50C C61G A70C | ≤ 0.5
G50C C61U C62U A69U | ≤ 0.5
G50C C62G | 0.965

Variant | yeast fitness
G50C C62U | 0.963
G50C C66A | 0.657
G50C C66U | 0.596
G50C G51A C55U | 0.549
G50C G51A C62U | ≤ 0.5
G50C G51C G56A | 0.602
G50C G52C | 0.562
G50C G58A C66U | 0.538
G50C G58C | 0.722
G50C G58U G68U A69G | 0.508
G50C G63A | 0.773
G50C U53A A57U A65U | 0.57
G50C U53C C55U | 0.528
G50C U53C U54A | ≤ 0.5
G50C U54C A57G | ≤ 0.5
G50C U54C C62G | 0.622
G50C U59C | 0.721
G50C U64C | 0.967
G50U | 0.961
G50U A65G A70C | 0.59
G50U A69U | 1.02
G50U C61A | ≤ 0.5
G50U C62U A69C | 0.661
G50U G67A | 0.821

Variant | yeast fitness
G50U U59G | 0.796
G51A | 0.917
G51A A57C C66U | 0.59
G51A A57C U59C | ≤ 0.5
G51A A57G | 0.819
G51A A57G A65G C66U | ≤ 0.5
G51A A65C | 0.75
G51A A65G | 0.852
G51A A65U | 0.66
G51A A69U | 0.738
G51A A69U A70G | 0.543
G51A A70U | 0.935
G51A C55G G68C | ≤ 0.5
G51A C55U | 0.633
G51A C55U A65U | ≤ 0.5
G51A C55U G58A | 0.606
G51A C61A | 0.536
G51A C61A C66A | ≤ 0.5
G51A C61G | 0.588
G51A C61U | 1.11
G51A C61U C66G | ≤ 0.5
G51A C62A | 0.561
G51A C62G | 0.621
G51A C62G C66U | ≤ 0.5

Variant | yeast fitness
G51A C62U | 0.763
G51A C66A | 0.555
G51A C66U | 0.82
G51A G52A | 0.571
G51A G52C C61U | 0.536
G51A G63A | 0.739
G51A G63C | 0.693
G51A G67A | 0.872
G51A G67C | 0.857
G51A G67U | 0.709
G51A G68C | 0.671
G51A U53A A69C | ≤ 0.5
G51A U53C | 0.745
G51A U53G G68A | ≤ 0.5
G51A U59A | 0.696
G51A U59A C61U G67A | ≤ 0.5
G51A U59A C62G | ≤ 0.5
G51A U59A G67C | ≤ 0.5
G51C | 0.612
G51C A57C | 0.551
G51C A57G | 0.52
G51C A57G C61U A65C | ≤ 0.5
G51C A57U | 0.691
G51C A65C | 0.71

Variant | yeast fitness
G51C A65U | 0.597
G51C A69U | 0.624
G51C A70U | 0.662
G51C C55G C62A | ≤ 0.5
G51C C55U | ≤ 0.5
G51C C61G | 1.04
G51C C62G | 0.528
G51C C62G G68A | 0.715
G51C C62U | 0.668
G51C C62U A70U | ≤ 0.5
G51C C66A | ≤ 0.5
G51C C66U | 0.565
G51C G52C U59A | 0.614
G51C G56A C62G C66A A70G | ≤ 0.5
G51C G58A | 0.789
G51C G63A | 0.611
G51C G67A | 0.572
G51C G67U | 0.504
G51C G68C | 0.641
G51C U54A A57C | 0.859
G51C U54A G56C | ≤ 0.5
G51C U54C A57G | ≤ 0.5
G51C U54C C66U | ≤ 0.5
G51C U59C | 0.523

Variant | yeast fitness
G51C U64C | 0.941
G51U | 0.843
G51U A57G | 0.642
G51U C61U | 0.747
G51U U53A | 0.657
G52A | 0.696
G52A A57C | 0.789
G52A A57C A70G | 0.524
G52A A57G G58A A70U | ≤ 0.5
G52A A57U | 0.516
G52A A57U C61G | ≤ 0.5
G52A A65G | 0.86
G52A A65U | 0.631
G52A A69U | 0.853
G52A A70C | 0.675
G52A C55A | 0.581
G52A C55G | 0.561
G52A C55G A69U | ≤ 0.5
G52A C55U | 0.561
G52A C60A | 0.696
G52A C60G | ≤ 0.5
G52A C61A A69U | ≤ 0.5
G52A C61U | 0.886
